Reference: ChEMBL document CHEMBL1671716, “Antimicrobial susceptibility patterns for recent clinical isolates of anaerobic bacteria in South Korea” (2010)

Legend:
Clostridium perfringens [1] = assay: Antimicrobial activity against Clostridium perfringens assessed as percent resistant isolates after 48 hrs by agar dilution method; format: functional
Clostridium perfringens [2] = assay: Antimicrobial activity against Clostridium perfringens assessed as percent resistant isolates after 48 hrs by agar dilution method in presence of 4 ug/ml beta-lactamase inhibitor Tazobactam; format: functional
Summary of the method: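 CLSI agar dilution on recent Korean clinical anaerobe isolates. Inoculum 10^5 CFU per spot by replicator. Plates incubated in an anaerobic chamber at 37°C for 48 h. For piperacillin plus tazobactam, tazobactam was held constant at 4 μg/ml. Resistance and susceptibility rates derived from MICs.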

## CO[C@@]1(NC(=O)C2SC(=C(C(N)=O)C(=O)O)S2)C(=O)N2C(C(=O)O)=C(CSc3nnnn3C)CS[C@@H]21 (some centres undefined) [CEFOTETAN]
Clostridium perfringens [1]
  Activity: 0%

## CO[C@@]1(NC(=O)Cc2cccs2)C(=O)N2C(C(=O)O)=C(COC(N)=O)CS[C@@H]21 [CEFOXITIN]
Clostridium perfringens [1]
  Activity: 0%

## O=C(N[C@H](CO)[C@H](O)c1ccc([N+](=O)[O-])cc1)C(Cl)Cl [CHLORAMPHENICOL]
Clostridium perfringens [1]
  Activity: 0%

## CCC[C@@H]1C[C@@H](C(=O)N[C@@H]([C@H]2O[C@H](SC)[C@H](O)[C@@H](O)[C@H]2O)[C@H](C)Cl)N(C)C1 [CLINDAMYCIN]
Clostridium perfringens [1]
  Activity: 7%

## C[C@@H](O)[C@H]1C(=O)N2C(C(=O)O)=C(SCCNC=N)C[C@H]12 [IMIPENEM ANHYDROUS]
Clostridium perfringens [1]
  Activity: 0%

## C[C@@H](O)[C@H]1C(=O)N2C(C(=O)O)=C(S[C@@H]3CN[C@H](C(=O)N(C)C)C3)[C@H](C)[C@H]12 [MEROPENEM]
Clostridium perfringens [1]
  Activity: 0%

## Cc1ncc([N+](=O)[O-])n1CCO [METRONIDAZOLE]
Clostridium perfringens [1]
  Activity: 0%

## CCN1CCN(C(=O)N[C@@H](C(=O)N[C@@H]2C(=O)N3[C@@H]2SC(C)(C)[C@@H]3C(=O)O)c2ccccc2)C(=O)C1=O [PIPERACILLIN]
Clostridium perfringens [1]
  Activity: 0%
Clostridium perfringens [2]
  Activity: 0%
